# Laboratory results published in ChEMBL document CHEMBL4834416, “The Discovery of Novel ACA Derivatives as Specific TRPM2 Inhibitors that Reduce Ischemic Injury Both In Vitro and In Vivo” (J Med Chem, 2021).
# Activity calls are given as the source filed them. No cut-off for these calls is given here.
# What was measured:
# [1] = molecular target: T1, Transient receptor potential cation channel subfamily M member 2 (Homo sapiens, UniProt O94759); assay: Inhibition of human TRPM2 expressed in HEK293T cells assessed as suppression of H2O2-induced calcium flux at 1 uM measured after 30 mins by Fluo-3/AM assay; assay type: cell-based
# [2] = molecular target: T1, Transient receptor potential cation channel subfamily M member 2; assay: Inhibition of human TRPM2 expressed in HEK293T cells assessed as suppression of H2O2-induced calcium flux at 0.3 uM measured after 30 mins by Fluo-3/AM assay; assay type: cell-based
# [3] = molecular target: T2, Transient receptor potential cation channel subfamily M member 8 (Homo sapiens, UniProt Q7Z2W7); assay: Inhibition of human TRPM8 expressed in HEK293T cells assessed as blocked of menthol-activated current by whole cell patch clamp electrophysiology relative to control; assay type: cell-based
# In short: (§1)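 Whole-cell patch clamp was run at room temperature on HEK293T cells transiently cotransfected with human TRPM8 plus GFP, 24–48 h before recording. ECS was 145 NaCl, 5.6 KCl, 2 MgCl₂, 1.2 CaCl₂, 10 HEPES, pH 7.2. Current was activated with 1 mM menthol, and compound was perfused at least 60 s after it stabilized. Inhibition was calculated relative to stable agonist current minus residual current; n = 3–6.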
# Target sequence in this assay (Q7Z2W7 whole entry, the tested form may be a part): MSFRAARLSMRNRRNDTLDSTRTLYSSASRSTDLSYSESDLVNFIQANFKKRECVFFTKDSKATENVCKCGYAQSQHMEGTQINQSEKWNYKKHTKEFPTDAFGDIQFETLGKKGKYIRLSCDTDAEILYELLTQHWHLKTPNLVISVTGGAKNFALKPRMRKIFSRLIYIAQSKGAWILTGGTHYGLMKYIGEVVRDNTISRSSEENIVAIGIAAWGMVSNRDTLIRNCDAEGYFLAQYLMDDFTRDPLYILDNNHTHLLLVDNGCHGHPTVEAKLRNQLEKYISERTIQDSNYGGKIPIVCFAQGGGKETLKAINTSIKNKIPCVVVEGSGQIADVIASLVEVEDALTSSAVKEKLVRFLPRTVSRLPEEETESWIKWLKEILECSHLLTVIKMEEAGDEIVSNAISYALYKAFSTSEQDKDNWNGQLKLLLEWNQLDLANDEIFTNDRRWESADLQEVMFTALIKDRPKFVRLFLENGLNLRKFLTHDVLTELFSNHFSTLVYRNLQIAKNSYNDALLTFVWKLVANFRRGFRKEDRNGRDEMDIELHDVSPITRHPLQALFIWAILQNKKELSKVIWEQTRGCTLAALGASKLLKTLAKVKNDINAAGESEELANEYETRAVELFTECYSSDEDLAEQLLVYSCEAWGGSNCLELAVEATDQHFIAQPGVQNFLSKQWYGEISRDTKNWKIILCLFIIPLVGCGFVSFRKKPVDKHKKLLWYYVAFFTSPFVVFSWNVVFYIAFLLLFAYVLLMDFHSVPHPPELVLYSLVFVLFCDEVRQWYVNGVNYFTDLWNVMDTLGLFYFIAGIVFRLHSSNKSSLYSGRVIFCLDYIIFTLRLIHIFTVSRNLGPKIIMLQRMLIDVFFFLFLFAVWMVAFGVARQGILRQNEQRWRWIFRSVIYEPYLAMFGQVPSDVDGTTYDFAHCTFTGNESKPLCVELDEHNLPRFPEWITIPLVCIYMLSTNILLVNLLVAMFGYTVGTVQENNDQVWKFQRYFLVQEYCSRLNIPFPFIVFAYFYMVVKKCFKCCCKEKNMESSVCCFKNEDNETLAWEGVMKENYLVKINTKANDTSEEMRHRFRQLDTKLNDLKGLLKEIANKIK
# [4] = molecular target: T1, Transient receptor potential cation channel subfamily M member 2; assay: Inhibition of human TRPM2 expressed in HEK293T cells assessed as blocked of ADPR-activated current by whole cell patch clamp electrophysiology; assay type: cell-based
# Mus musculus [5] = assay: Neuroprotective activity in mouse model of transient middle cerebral artery occlusion-induced cerebral ischemia-reperfusion injury assessed as reduction neurological score at 1 mg/kg, iv treated for 3 hrs after onset of reperfusion by TTC staining based assay relative to control; assay type: functional, organism-based
# Mus musculus [6] = assay: Neuroprotective activity in mouse model of transient middle cerebral artery occlusion-induced cerebral ischemia-reperfusion injury assessed as reduction in infarct volume at 3 mg/kg, iv treated for 3 hrs after onset of reperfusion by TTC staining based assay (reference value: 57.6 +/- 4.9%); assay type: functional; set-up: scale not given: the % may be the effect or the level left
# Mus musculus [7] = assay: Neuroprotective activity in mouse model of transient middle cerebral artery occlusion-induced cerebral ischemia-reperfusion injury assessed as reduction neurological score at 0.3 mg/kg, iv treated for 3 hrs after onset of reperfusion by TTC staining based assay relative to control; assay type: functional, organism-based
# SH-SY5Y [8] = assay: Cytotoxicity against human SH-SY5Y cells assessed as cell viability under normoxic/normal sugar condition at 10 to 30 uM by CCK-8 assay; assay type: cell-based; conditions: dose 10-30 µM
# In short: (§2)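 SH-SY5Y cells were seeded at 2 × 10⁴ per well and grown 12 h at 37 °C. They were then treated with compound (1–30 μM) under normoxic, normal-glucose conditions for 24 h. CCK-8 (10%) was added for 2 h at 37 °C and OD450 read. Viability was taken relative to untreated control after blank subtraction, with three replicate wells.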
# Mus musculus [9] = assay: Neuroprotective activity in mouse model of transient middle cerebral artery occlusion-induced cerebral ischemia-reperfusion injury assessed as reduction neurological score at 3 mg/kg, iv treated for 3 hrs after onset of reperfusion by TTC staining based assay (reference value: 2.4 +/- 0.5); assay type: functional
# SH-SY5Y [10] = assay: Neuroprotective activity against oxygen glucose deprivation/reperfusion-induced cell death in human SH-SY5Y cells assessed as cell viability at 3 uM […] by CCK8 assay relative to control; assay type: functional
# Mus musculus [11] = assay: Neuroprotective activity in mouse model of transient middle cerebral artery occlusion-induced cerebral ischemia-reperfusion injury assessed as reduction in infarct volume at 0.3 mg/kg, iv treated for 3 hrs after onset of reperfusion by TTC staining based assay (reference value: 52 +/- 1.7%); assay type: functional; set-up: scale not given: the % may be the effect or the level left
# Mus musculus [12] = assay: Neuroprotective activity in mouse model of transient middle cerebral artery occlusion-induced cerebral ischemia-reperfusion injury assessed as reduction in infarct volume at 1 mg/kg, iv treated for 3 hrs after onset of reperfusion by TTC staining based assay (reference value: 52 +/- 1.7%); assay type: functional; set-up: scale not given: the % may be the effect or the level left
# Phospholipase A2 = Phospholipase A2 (Homo sapiens, UniProt P04054); assay: Inhibition of PLA2 (unknown origin) using soybean phosphatidylcholine as substrate at 10 uM preincubated for 30 mins followed incubated for 60 mins after substrate addition by microplate reader relative to control
# In short: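 PLA2 (4 μg/L in PBS) was preincubated 30 min at 37 °C with inhibitor in 125 mM Tris. Substrate was then added for 60 min: soybean phosphatidylcholine with Tris, CaCl₂, sodium deoxycholate and 0.5% Triton X-100. Liberated free fatty acids were quantified colorimetrically at OD550. Results are % inhibition versus enzyme without inhibitor, n = 3.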
# [13] = molecular target: T2, Transient receptor potential cation channel subfamily M member 8; assay: Inhibition of human TRPM8 expressed in HEK293T cells assessed as blocked of menthol-activated current at 10 uM by whole cell patch clamp electrophysiology relative to control; assay type: cell-based; in short: as §1
# Target sequence in this assay (Q7Z2W7 whole entry, looked up, the tested form may be a part): as the sequence (Q7Z2W7 whole entry, the tested form may be a part) above
# SH-SY5Y [14] = assay: Cytotoxicity against human SH-SY5Y cells assessed as toxicity at 30 uM incubated for 24 hrs by CCK-8 assay; assay type: cell-based; in short: as §2
# Chain of Phospholipase A2 (P04054 23-148 limits assumed): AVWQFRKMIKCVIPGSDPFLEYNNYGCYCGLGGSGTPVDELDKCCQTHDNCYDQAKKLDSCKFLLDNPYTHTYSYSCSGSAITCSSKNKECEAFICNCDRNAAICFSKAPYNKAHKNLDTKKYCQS
# T1 sequence (O94759 whole entry): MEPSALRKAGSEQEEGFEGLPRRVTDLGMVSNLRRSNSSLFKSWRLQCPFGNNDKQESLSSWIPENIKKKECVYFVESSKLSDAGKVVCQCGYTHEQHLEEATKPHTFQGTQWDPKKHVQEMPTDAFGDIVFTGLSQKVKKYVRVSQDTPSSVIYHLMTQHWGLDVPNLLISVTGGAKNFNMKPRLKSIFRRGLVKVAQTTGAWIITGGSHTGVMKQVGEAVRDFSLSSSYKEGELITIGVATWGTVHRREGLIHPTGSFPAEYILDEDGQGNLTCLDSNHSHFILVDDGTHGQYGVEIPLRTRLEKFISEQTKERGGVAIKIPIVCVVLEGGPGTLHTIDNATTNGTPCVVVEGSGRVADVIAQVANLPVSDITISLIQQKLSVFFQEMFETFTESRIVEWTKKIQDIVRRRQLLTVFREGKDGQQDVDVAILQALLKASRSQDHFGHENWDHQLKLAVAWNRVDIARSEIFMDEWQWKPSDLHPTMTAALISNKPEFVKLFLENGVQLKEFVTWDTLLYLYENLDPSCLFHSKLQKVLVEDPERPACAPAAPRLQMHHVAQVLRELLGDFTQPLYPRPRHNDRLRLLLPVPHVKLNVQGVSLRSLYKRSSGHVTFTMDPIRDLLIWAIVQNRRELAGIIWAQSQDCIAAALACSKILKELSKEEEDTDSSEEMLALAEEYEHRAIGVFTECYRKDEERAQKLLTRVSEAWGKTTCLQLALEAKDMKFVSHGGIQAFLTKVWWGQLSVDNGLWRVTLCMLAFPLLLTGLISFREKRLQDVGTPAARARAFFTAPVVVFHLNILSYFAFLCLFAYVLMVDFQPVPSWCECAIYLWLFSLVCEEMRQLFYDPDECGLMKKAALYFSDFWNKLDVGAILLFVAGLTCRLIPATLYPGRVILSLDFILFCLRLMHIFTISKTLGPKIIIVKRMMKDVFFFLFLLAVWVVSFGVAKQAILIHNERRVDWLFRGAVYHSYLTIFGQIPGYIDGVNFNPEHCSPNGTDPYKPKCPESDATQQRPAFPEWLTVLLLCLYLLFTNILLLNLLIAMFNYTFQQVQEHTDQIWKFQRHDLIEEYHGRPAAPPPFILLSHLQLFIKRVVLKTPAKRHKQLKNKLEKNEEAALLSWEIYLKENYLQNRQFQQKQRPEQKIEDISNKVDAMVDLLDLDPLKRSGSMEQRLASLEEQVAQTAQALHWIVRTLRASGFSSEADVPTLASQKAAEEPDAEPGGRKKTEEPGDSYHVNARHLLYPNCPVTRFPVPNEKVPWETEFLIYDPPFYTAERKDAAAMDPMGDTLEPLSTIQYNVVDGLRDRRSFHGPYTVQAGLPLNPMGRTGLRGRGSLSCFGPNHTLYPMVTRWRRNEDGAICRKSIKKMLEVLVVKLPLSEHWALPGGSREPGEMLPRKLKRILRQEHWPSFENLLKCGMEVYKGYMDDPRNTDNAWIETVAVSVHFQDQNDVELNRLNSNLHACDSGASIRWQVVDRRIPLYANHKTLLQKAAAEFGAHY
SMILES,inhibition [1] [%],further results
CCCCCc1ccc(/C=C/C(=O)c2ccccc2C(=O)O)cc1,> 45,–
O=C(/C=C/c1ccc(Cl)cc1)Nc1ccccc1C(=O)O,< 45,inhibition [2]: inactive
CCc1ccc(/C=C/C(=O)Nc2ccccc2C(=O)O)cc1,< 45,inhibition [2]: inactive
O=C(/C=C/c1ccc(-c2ccc(F)cc2)cc1)Nc1ccccc1C(=O)O,< 45,–
COc1cccc(NC(=O)/C=C/c2ccc(Cl)cc2)c1,–,IC50 [3]: > 10000 nM
CC(C)(C)c1ccc(-c2ccc(/C=C/C(=O)Nc3ccccc3C(=O)O)cc2)cc1,> 45,–
COc1cccc(-c2ccc(/C=C/C(=O)Nc3ccccc3C(=O)O)cc2)c1,> 45,–
CC(C)c1ccc(-c2ccc(/C=C/C(=O)Nc3ccccc3C(=O)O)cc2)cc1,> 45,–
COc1ccccc1-c1ccc(/C=C/C(=O)Nc2ccccc2C(=O)O)cc1,> 45,–
CCCc1ccc(/C=C/C(=O)Nc2ccccc2C(=O)O)cc1,< 45,inhibition [2]: inactive
O=C(/C=C/c1ccc(N2CCCCC2)cc1)Nc1ccccc1C(=O)O,< 45,inhibition [2]: inactive
O=C(/C=C/c1ccc(-c2cccnc2)cc1)Nc1ccccc1C(=O)O,< 45,inhibition [2]: inactive
Cc1ccc(C(=O)O)c(NC(=O)/C=C/c2ccc(-c3cccc([N+](=O)[O-])c3)cc2)c1,> 45,–
CCCCCc1ccc(/C=C/C(=O)Nc2c(C)cccc2C(=O)O)cc1,< 45,–
O=C(/C=C/c1ccc(-c2ccccc2)cc1)Nc1cc(Cl)ccc1C(=O)O,> 45,–
Clc1ccc(COC(Cn2ccnc2)c2ccc(Cl)cc2Cl)cc1 (configuration not stated) [ECONAZOLE],–,IC50 [4]: 3000 nM
CCc1ccc(-c2ccc(/C=C/C(=O)Nc3ccccc3C(=O)O)cc2)cc1,> 45,–
CCCCCc1ccc(/C=C/C(=O)Nc2cc(Cl)ccc2C(=O)O)cc1,> 45,–
CCCCCc1ccc(/C=C/C(=O)Nc2ccc(C(=O)O)cc2)cc1,< 45,–
O=C(/C=C/c1ccc(-c2ccc(C(F)(F)F)cc2)cc1)Nc1ccccc1C(=O)O,> 45,–
CCCCCc1ccc(/C=C/C(=O)Nc2ccc(Br)cc2C(=O)O)cc1,> 45,–

SMILES,inhibition [1] [%],further results
O=C(/C=C/c1ccc(-c2ccccc2)cc1)Nc1ccccc1C(=O)O,> 45,IC50 [4]: 2560 nM
CC1=NN(c2ccccc2)C(=O)C1 [EDARAVONE],–,Activity (Mus musculus [5]): inactive; Activity (Mus musculus [6]): 39%; Activity (Mus musculus [7]): inactive; Activity (SH-SY5Y [8]): Non-Toxic; Activity (Mus musculus [9]): 1.6; viability at 3 µM (SH-SY5Y [10]; read-out: Activity): 81.2%; Activity (Mus musculus [11]): 46.2%; Activity (Mus musculus [12]): 43.9%
O=C1CCN(C(=O)/C=C/c2ccc(-c3ccccc3)cc2)c2ccccc21,< 45,–
O=C(/C=C/c1ccc(-c2cccc(Cl)c2)cc1)Nc1ccccc1C(=O)O,> 45,–
O=C(/C=C/c1ccccc1)Nc1ccccc1C(=O)O,< 45,inhibition [2]: inactive
O=C(/C=C/c1ccc(-c2ccccc2C(F)(F)F)cc1)Nc1ccccc1C(=O)O,> 45,–
CCCCCc1ccc(/C=C/C(=O)Nc2cc(F)c(F)cc2C(=O)O)cc1,> 45,–
CCCCCc1ccc(/C=C/C(=O)Nc2cccc(C(=O)O)c2)cc1,> 45,–
O=C(/C=C/c1ccc(-c2cccc(Br)c2)cc1)Nc1ccccc1C(=O)O,> 45,–
CCOC(=O)Cn1nc(-c2ccc(C(F)(F)F)cc2)c2c1CCCCC2,–,IC50 [4]: 13 nM
CC(C)NC(=O)c1ccc(/C=C/C(=O)Nc2ccccc2C(=O)O)cc1,< 45,inhibition [2]: inactive
CCCCCc1ccc(/C=C/C(=O)Nc2c(C(=O)O)ccc(C)c2C)cc1,< 45,–
CCCCCc1ccc(NC(=O)c2ccccc2C(=O)O)cc1,> 45,–
CCCCCc1ccc(/C=C/C(=O)Nc2c(Cl)cccc2C(=O)O)cc1,< 45,–
CCOc1ccc(/C=C/C(=O)Nc2ccccc2C(=O)O)cc1,< 45,inhibition [2]: inactive
CCCCCc1ccc(C(=O)Nc2ccccc2C(=O)O)cc1,> 45,–
CC(C)(C)c1ccc(/C=C/C(=O)Nc2ccccc2C(=O)O)cc1,< 45,inhibition [2]: inactive
O=C1CCCN(C(=O)/C=C/c2ccc(-c3ccccc3)cc2)c2ccccc21,< 45,–
CCCCCc1ccc(/C=C/C(=O)Nc2c(C)cc(Cl)cc2C(=O)O)cc1,< 45,–
CCCCCc1ccc(/C=C/C(=O)N2CCC(=O)c3ccccc32)cc1,< 45,–
Cc1ccc(-c2ccc(/C=C/C(=O)Nc3ccccc3C(=O)O)cc2)cc1,> 45,–

SMILES,inhibition [1] [%],further results
O=C(/C=C/c1ccc(-c2ccccc2)cc1)Nc1ccc(F)cc1C(=O)O,> 45,–
O=C(/C=C/c1ccc(N2CCOCC2)cc1)Nc1ccccc1C(=O)O,< 45,inhibition [2]: inactive
O=C(/C=C/c1ccc(-c2cccc([N+](=O)[O-])c2)cc1)Nc1ccccc1C(=O)O,> 45,inhibition (Phospholipase A2): 24.6%; Activity (SH-SY5Y [8]): Non-Toxic; IC50 [4]: 398 nM; inhibition [13]: 14.6%; Activity (SH-SY5Y [14]): < 10%; Activity (SH-SY5Y [10]): Active
Cc1cc(-c2ccccc2)ccc1/C=C/C(=O)Nc1ccccc1C(=O)O,> 45,–
Cc1ccccc1-c1ccc(/C=C/C(=O)Nc2ccccc2C(=O)O)cc1,> 45,–
COc1ccc(-c2ccc(/C=C/C(=O)Nc3ccccc3C(=O)O)cc2)cc1,> 45,–
Cc1cc(/C=C/C(=O)Nc2ccccc2C(=O)O)ccc1-c1ccccc1,> 45,–
O=C(/C=C/c1ccc(-c2ccccc2)cc1)N1C(=O)c2ccccc21,< 45,–
CCCCCc1ccc(/C=C/C(=O)N2CCCC(=O)c3ccccc32)cc1,< 45,–
CCCCCc1ccc(/C=C/c2ccccc2C(=O)O)cc1,< 45,–
O=C(/C=C/c1ccc(-c2ccccc2)cc1)Nc1ccc(Br)cc1C(=O)O,> 45,inhibition (Phospholipase A2): inactive; IC50 [4]: 410 nM; inhibition [13]: 93.3%; Activity (SH-SY5Y [14]): < 10%; Activity (SH-SY5Y [10]): Active
O=C(/C=C/c1ccc(-c2ccccc2)cc1)Nc1ccc(Cl)cc1C(=O)O,> 45,–
CCCCCc1ccc(/C=C/C(=O)Nc2cc(C)ccc2C(=O)O)cc1,> 45,inhibition (Phospholipase A2): inactive; Activity (SH-SY5Y [8]): Non-Toxic; IC50 [4]: 467 nM; inhibition [13]: 88.1%; Activity (SH-SY5Y [14]): < 10%; Activity (SH-SY5Y [10]): Active
Cc1cccc(-c2ccc(/C=C/C(=O)Nc3ccccc3C(=O)O)cc2)c1,> 45,–
O=C(/C=C/c1ccc(-c2cccc(F)c2)cc1)Nc1ccccc1C(=O)O,> 45,IC50 [4]: 830 nM; Activity (SH-SY5Y [14]): < 23.7%
CCCCCc1ccc(/C=C/C(=O)Nc2ccc(C)cc2C(=O)O)cc1,> 45,inhibition (Phospholipase A2): inactive; IC50 [4]: 987 nM; inhibition [13]: 85.6%; Activity (SH-SY5Y [14]): < 10%; Activity (SH-SY5Y [10]): Active
CC(C)c1ccc(/C=C/C(=O)Nc2ccccc2C(=O)O)cc1,< 45,inhibition [2]: inactive
Cc1ccc(/C=C/C(=O)Nc2ccccc2C(=O)O)cc1,< 45,inhibition [2]: inactive
O=C(/C=C/c1ccc(-c2ccccc2F)cc1)Nc1ccccc1C(=O)O,> 45,–
Clc1ccccc1C(c1ccccc1)(c1ccccc1)n1ccnc1 [CLOTRIMAZOLE],–,IC50 [4]: 3000 nM
O=C(/C=C/c1ccc(-c2cccc([N+](=O)[O-])c2)cc1)Nc1ccc(Br)cc1C(=O)O,> 45,–
